In ChEMBL document CHEMBL1926621, “New potent 5-HT(2A) receptor ligands containing an N'-cyanopicolinamidine nucleus: Synthesis and in vitro pharmacological evaluation” (Eur J Med Chem, 2012):

How the values were obtained:
D(2) dopamine receptor = D(2) dopamine receptor (Rattus norvegicus, UniProt P61169); assay: Displacement of [3H]spiperone from rat corpora striatum dopamine D2 receptor after 15 mins by liquid scintillation counting; conditions: read-out: Ki
In short: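 Corpora striata membranes in Tris-HCl buffer containing NaCl, KCl, CaCl2, MgCl2, ascorbic acid and pargyline. [3H]spiperone 0.4 nM final, 3 mg fresh tissue, incubated 15 min at 37 °C. GF/B filtration, scintillation counting. Six concentrations in triplicate. IC50 converted to Ki via Cheng-Prusoff.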

[1] = target: T1, 5-hydroxytryptamine receptor 1A (Rattus norvegicus, UniProt P19327); assay: Displacement of [3H]-8-OH-DPAT from Sprague-Dawley rat brain cortex serotonin 5-HT1A receptor after 30 mins by liquid scintillation counting; conditions: read-out: Ki
T1 sequence (P19327 whole entry): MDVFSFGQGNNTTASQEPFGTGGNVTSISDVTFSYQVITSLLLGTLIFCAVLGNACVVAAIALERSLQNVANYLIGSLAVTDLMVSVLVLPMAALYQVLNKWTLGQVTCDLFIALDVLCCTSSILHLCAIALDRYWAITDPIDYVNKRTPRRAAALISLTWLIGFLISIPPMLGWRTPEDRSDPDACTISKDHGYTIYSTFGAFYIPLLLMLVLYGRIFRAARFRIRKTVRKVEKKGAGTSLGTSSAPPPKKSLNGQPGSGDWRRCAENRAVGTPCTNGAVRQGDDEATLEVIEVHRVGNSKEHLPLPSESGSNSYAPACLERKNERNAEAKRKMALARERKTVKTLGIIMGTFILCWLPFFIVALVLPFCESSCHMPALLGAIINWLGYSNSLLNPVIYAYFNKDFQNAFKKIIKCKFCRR
In short: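 Male Sprague-Dawley rat (180-220 g) cerebral cortex homogenized in 50 mM Tris-HCl pH 7.7, spun 50,000 g. [3H]-8-OH-DPAT 0.1 nM final, 30 min at 37 °C, GF/B filtration. Test compounds in ethanol or 5% DMSO, six concentrations in triplicate. IC50 by curve fitting, Ki by Cheng-Prusoff using Scatchard-derived KD.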

[2] = target: T2, 5-hydroxytryptamine receptor 2C (Rattus norvegicus, UniProt P08909); assay: Displacement of [3H]mesulergine from Sprague-Dawley rat brain cortex serotonin 5-HT2C receptor after 15 mins by liquid scintillation counting in presence of 5-HT2A blocker, spiperone
T2 sequence (P08909 whole entry): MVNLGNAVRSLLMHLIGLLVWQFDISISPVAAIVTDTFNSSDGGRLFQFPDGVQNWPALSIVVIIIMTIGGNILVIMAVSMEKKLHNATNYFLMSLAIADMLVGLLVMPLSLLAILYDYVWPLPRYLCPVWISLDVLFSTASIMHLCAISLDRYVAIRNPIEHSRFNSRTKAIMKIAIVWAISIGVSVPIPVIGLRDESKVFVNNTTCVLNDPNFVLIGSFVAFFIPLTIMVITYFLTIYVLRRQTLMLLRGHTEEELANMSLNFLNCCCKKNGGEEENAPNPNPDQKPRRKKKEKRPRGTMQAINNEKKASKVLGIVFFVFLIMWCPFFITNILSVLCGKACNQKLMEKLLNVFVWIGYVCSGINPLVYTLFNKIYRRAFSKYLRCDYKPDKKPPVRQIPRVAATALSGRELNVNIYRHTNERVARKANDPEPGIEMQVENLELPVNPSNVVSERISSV
In short: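 Male Sprague-Dawley rat frontal cortex membranes (Tris-HCl/EDTA/MgCl2 pH 7.4, ascorbate, pargyline). 100 nM spiperone in all tubes to block 5-HT2A sites. Mianserin defined nonspecific binding. 15 min at 37 °C, PEI-soaked glass fibre filtration. Six compound concentrations in triplicate. Ki by Cheng-Prusoff.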

D(1A) dopamine receptor = D(1A) dopamine receptor (Rattus norvegicus, UniProt P18901); assay: Displacement of [3H]SCH-23390 from rat corpora striatum dopamine D1 receptor after 15 mins by liquid scintillation counting; conditions: read-out: Ki
Sequence of D(1A) dopamine receptor (P18901 whole entry): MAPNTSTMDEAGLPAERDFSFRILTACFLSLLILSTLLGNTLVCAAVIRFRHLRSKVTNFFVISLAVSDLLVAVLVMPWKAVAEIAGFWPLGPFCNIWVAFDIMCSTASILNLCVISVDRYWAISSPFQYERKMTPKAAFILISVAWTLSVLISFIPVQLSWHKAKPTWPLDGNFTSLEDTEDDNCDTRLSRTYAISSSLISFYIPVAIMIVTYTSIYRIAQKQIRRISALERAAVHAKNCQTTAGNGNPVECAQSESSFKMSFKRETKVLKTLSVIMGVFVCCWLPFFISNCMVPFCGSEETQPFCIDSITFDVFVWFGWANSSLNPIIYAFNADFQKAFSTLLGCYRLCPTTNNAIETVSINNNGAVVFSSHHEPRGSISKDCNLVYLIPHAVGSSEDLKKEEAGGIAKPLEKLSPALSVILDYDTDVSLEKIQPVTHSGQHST
In short: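 Rat corpora striata homogenized in 50 mM Tris-HCl pH 7.7, spun twice at 50,000 g. Resuspended in Tris-HCl with NaCl, KCl, CaCl2, MgCl2, ascorbic acid and pargyline. 0.4 nM [3H]SCH-23390 final, 3 mg fresh tissue, 15 min at 37 °C. Nonspecific binding with piflutixol. Ki by Cheng-Prusoff from triplicate six-point curves.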

[3] = target: 5-hydroxytryptamine receptor 2A (Rattus norvegicus, UniProt P14842); assay: Displacement of [3H]ketanserin from Sprague-Dawley rat brain cortex serotonin 5-HT2A receptor after 15 mins by liquid scintillation counting; conditions: for Ki: read-out: Ki
Sequence of 5-hydroxytryptamine receptor 2A (P14842 whole entry): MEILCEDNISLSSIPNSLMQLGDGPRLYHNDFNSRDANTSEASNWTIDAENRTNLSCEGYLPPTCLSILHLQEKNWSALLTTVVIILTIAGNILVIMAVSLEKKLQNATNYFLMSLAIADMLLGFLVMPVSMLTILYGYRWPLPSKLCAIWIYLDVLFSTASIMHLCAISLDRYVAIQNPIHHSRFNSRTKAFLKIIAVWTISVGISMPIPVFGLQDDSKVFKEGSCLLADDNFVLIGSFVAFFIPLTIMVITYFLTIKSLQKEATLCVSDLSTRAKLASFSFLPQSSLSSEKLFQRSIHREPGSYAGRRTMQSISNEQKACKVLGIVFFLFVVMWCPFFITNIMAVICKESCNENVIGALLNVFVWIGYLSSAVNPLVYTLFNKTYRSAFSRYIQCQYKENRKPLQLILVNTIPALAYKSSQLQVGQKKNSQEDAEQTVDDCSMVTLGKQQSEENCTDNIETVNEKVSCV
In short: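 Male Sprague-Dawley rat frontal cortex membranes in 50 mM Tris-HCl, 0.5 mM EDTA, 10 mM MgCl2 pH 7.4, with 0.1% ascorbate and pargyline. 0.4 nM [3H]ketanserin, 5 mg wet tissue, 15 min at 37 °C. Filtered on PEI-soaked glass fibre. Six compound concentrations in triplicate. IC50 converted to Ki by Cheng-Prusoff.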

Sequence of D(2) dopamine receptor (P61169 whole entry): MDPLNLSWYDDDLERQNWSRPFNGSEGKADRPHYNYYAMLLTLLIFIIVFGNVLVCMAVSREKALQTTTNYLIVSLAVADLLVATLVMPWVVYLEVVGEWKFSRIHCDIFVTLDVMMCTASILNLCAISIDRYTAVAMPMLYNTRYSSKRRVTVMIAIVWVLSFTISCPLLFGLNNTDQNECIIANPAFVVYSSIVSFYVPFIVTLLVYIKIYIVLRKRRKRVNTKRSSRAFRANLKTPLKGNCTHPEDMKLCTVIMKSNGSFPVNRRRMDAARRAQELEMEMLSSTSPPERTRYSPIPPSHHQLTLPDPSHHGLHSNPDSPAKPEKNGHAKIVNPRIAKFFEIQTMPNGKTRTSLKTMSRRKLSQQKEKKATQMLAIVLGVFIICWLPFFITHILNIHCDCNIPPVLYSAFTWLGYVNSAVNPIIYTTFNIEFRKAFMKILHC

SMILES: COc1ccccc1N1CCN(CCCN/C(=N\C#N)c2ccccn2)CC1
- Ki (D(2) dopamine receptor): > 10000 nM
- Ki [1]: 4.68 nM
- Ki ([2]; read-out: Ki): 1.61 nM
- Ki (D(1A) dopamine receptor): > 10000 nM
- IC50 [3]: 0.00212 nM
- Ki [3]: 0.00157 nM

SMILES: N#C/N=C(\NCCCN1CCN(c2cccc(C(F)(F)F)c2)CC1)c1ccccn1
- Ki (D(2) dopamine receptor): 83.7 nM
- Ki [1]: 1.31 nM
- Ki ([2]; read-out: Ki): 1.81 nM
- Ki (D(1A) dopamine receptor): > 10000 nM
- IC50 [3]: 0.00105 nM
- Ki [3]: 0.000778 nM

SMILES: Cc1cccc(N2CCN(CCCN/C(=N\C#N)c3ccccn3)CC2)c1C
- Ki (D(2) dopamine receptor): > 10000 nM
- Ki [1]: 30 nM
- Ki ([2]; read-out: Ki): 29.7 nM
- Ki (D(1A) dopamine receptor): > 10000 nM
- Ki [3]: 0.867 nM

SMILES: N#C/N=C(\NCCCN1CCN(c2ncccn2)CC1)c1ccccn1
- Ki (D(2) dopamine receptor): > 10000 nM
- Ki [1]: 3080 nM
- Ki ([2]; read-out: Ki): 22.5 nM
- Ki (D(1A) dopamine receptor): > 10000 nM
- IC50 [3]: 0.0217 nM
- Ki [3]: 0.0161 nM

SMILES: CCOc1ccccc1N1CCN(CCCN/C(=N\C#N)c2ccccn2)CC1
- Ki (D(2) dopamine receptor): > 10000 nM
- Ki [1]: 17.2 nM
- Ki [2]: Not Active
- Ki (D(1A) dopamine receptor): 52.4 nM
- Ki [3]: 2730 nM

SMILES: N#C/N=C(\NCCCN1CCN(c2ccccn2)CC1)c1ccccn1
- Ki (D(2) dopamine receptor): > 10000 nM
- Ki [1]: 30.6 nM
- Ki ([2]; read-out: Ki): > 10000 nM
- Ki (D(1A) dopamine receptor): > 10000 nM
- Ki [3]: 1.12 nM
